Results taken from ChEMBL document CHEMBL1765003, “Discovery of (1S,2R,3R)-2,3-dimethyl-2-phenyl-1-sulfamidocyclopropanecarboxylates: novel and highly selective aggrecanase inhibitors” (J Med Chem, 2011).

What was measured:
Cytochrome P450 2A6 = molecular target: T1, Cytochrome P450 2A6 (Homo sapiens, UniProt P11509); test: Inhibition of CYP2A6 at up to 50 uM; assay type: ADME
T1 sequence (P11509 whole entry): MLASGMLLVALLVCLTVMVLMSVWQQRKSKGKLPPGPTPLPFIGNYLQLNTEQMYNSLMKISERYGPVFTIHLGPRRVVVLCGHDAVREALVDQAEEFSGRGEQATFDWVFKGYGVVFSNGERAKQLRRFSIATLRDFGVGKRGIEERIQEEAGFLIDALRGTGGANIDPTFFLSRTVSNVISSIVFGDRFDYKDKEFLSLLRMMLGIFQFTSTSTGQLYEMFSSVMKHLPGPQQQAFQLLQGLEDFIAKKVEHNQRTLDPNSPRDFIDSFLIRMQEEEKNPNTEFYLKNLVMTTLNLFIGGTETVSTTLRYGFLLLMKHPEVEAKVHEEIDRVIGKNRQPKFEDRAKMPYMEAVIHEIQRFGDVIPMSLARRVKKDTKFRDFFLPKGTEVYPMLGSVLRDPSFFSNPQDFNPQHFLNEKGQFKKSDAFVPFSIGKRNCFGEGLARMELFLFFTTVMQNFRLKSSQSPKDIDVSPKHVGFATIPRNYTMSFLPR

Cytochrome P450 2D6 = Cytochrome P450 2D6 (Homo sapiens, UniProt P10635); test: Inhibition of CYP2D6 at up to 50 uM; assay type: ADME
[1] = molecular target: Disintegrin and metalloproteinase domain-containing protein 17 (Homo sapiens, UniProt P78536); test: Inhibition of human recombinant TACE after 60 mins by fluorescence plate reader
How it was run: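 rh-TACE at 80 ng/mL with 10 μM MCA-Pro-Leu-Ala-Gln-Ala-Val-Dpa-Arg-Ser-Ser-Ser-Arg-NH₂, in 100 mM Tris-HCl pH 7.5, 150 mM NaCl, 10 mM CaCl₂, 0.05% Brij-35. Inhibitor preincubated for 15 min at 25 °C. Fluorescence (ex 325/em 405 nm) read at 60 min. IC50 from three linear-range points; mean of ≥2.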

[2] = Half life in Sprague-Dawley rat at 10 mg/kg, po; assay type: ADME, organism-based; design: dose 10 mg/kg, route oral; conditions: in vivo
Cytochrome P450 2C9 = Cytochrome P450 2C9 (Homo sapiens, UniProt P11712); test: Inhibition of CYP2C9 at up to 50 uM; assay type: ADME
[3] = molecular target: Matrix metalloproteinase-14 (Homo sapiens, UniProt P50281); test: Inhibition of human recombinant MMP14 after 60 mins by fluorescence plate reader
How it was run: (§1)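 Recombinant human enzyme at 20 ng/mL with 10 μM MOCAc-Lys-Pro-Leu-Gly-Leu-A2pr(Dnp)-Ala-Arg-NH₂, in 100 mM Tris-HCl pH 7.5, 150 mM NaCl, 10 mM CaCl₂, 0.05% Brij-35. Enzyme pretreated with inhibitor for 15 min at 25 °C, then substrate added. Fluorescence (ex 325, em 405 nm) read at 60 min. IC50 taken from three points in the linear range; mean of ≥2 determinations.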

Interstitial collagenase = molecular target: T2, Interstitial collagenase (Homo sapiens, UniProt P03956); test: Inhibition of human recombinant MMP1 after 60 mins by fluorescence plate reader; how it was run: as §1
T2 sequence (P03956 whole entry): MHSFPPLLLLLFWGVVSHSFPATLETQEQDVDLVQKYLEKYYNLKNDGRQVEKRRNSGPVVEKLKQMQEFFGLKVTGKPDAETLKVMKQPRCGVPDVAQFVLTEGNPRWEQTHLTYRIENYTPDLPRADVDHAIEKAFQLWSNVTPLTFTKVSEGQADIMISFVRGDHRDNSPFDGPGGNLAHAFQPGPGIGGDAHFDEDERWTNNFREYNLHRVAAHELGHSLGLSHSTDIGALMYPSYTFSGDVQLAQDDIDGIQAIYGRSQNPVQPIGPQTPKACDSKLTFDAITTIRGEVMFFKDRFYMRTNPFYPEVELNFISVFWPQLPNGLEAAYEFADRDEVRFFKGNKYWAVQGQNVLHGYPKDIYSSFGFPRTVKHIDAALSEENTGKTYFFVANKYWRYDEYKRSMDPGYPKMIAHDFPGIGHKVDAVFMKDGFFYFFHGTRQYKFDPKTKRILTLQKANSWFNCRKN

Cytochrome P450 1A2 = molecular target: T3, Cytochrome P450 1A2 (Homo sapiens, UniProt P05177); test: Inhibition of CYP1A2 at up to 50 uM; assay type: ADME
T3 sequence (P05177 whole entry): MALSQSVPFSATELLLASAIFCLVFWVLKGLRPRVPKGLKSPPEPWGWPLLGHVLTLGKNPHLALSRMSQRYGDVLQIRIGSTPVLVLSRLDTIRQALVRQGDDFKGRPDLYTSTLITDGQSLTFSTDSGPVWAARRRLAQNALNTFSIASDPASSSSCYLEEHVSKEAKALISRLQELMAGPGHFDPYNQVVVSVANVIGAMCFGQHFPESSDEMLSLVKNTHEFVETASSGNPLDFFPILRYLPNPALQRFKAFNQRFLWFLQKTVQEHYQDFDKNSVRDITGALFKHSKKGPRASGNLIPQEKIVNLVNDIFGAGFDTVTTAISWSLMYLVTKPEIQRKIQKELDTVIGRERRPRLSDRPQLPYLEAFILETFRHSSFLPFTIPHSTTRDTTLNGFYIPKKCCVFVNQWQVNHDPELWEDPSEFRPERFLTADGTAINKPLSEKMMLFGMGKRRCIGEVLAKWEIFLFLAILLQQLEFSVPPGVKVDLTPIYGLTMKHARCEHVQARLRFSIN

[4] = Volume of distribution at steady state in Sprague-Dawley rat at 1 mg/kg, iv; assay type: ADME, organism-based; design: dose 1 mg/kg, route intravenous; conditions: in vivo, read-out: Vdss
How it was run: (§2)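 Intravenous dose of 1 mg/kg. Blood sampled at 0.50, 1, 2, 4, 8 and 24 h. Plasma obtained by centrifugation at 10 000 rpm for 5 min and kept at −20 °C until analysis.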

[5] = Clearance in Sprague-Dawley rat at 1 mg/kg, iv; assay type: ADME, organism-based; design: dose 1 mg/kg, route intravenous; conditions: in vivo; how it was run: as §2
Cytochrome P450 3A4 = Cytochrome P450 3A4 (Homo sapiens, UniProt P08684); test: Inhibition of CYP3A4 at up to 50 uM; assay type: ADME
[6] = molecular target: T4, A disintegrin and metalloproteinase with thrombospondin motifs 5 (Homo sapiens, UniProt Q9UNA0); test: Inhibition of human recombinant aggrecanase 2 after 150 mins by fluorescence plate reader
T4 sequence (Q9UNA0 whole entry): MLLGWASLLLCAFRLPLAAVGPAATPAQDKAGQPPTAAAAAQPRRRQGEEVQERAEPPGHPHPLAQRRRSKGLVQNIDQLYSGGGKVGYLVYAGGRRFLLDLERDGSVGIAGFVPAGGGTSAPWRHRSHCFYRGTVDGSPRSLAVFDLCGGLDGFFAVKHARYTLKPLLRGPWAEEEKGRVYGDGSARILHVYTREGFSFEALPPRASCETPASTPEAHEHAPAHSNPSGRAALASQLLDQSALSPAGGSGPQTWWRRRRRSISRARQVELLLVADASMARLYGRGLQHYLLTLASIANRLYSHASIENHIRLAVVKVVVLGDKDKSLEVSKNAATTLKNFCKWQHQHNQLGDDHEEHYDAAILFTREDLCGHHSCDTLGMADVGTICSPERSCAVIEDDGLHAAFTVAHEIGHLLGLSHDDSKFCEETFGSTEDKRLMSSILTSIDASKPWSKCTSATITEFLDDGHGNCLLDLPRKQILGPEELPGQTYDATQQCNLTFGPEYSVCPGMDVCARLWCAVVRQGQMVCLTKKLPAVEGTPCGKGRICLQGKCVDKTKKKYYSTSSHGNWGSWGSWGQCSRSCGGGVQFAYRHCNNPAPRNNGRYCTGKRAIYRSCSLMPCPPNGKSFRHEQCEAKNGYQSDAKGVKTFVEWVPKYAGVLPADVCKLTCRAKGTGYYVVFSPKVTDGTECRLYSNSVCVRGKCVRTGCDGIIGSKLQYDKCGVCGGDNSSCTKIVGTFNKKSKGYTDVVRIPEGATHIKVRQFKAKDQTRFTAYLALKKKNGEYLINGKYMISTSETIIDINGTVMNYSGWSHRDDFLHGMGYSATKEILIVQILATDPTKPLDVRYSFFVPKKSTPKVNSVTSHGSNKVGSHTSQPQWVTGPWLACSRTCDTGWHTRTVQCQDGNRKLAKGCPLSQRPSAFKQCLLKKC

[7] = AUC in Sprague-Dawley rat at 10 mg/kg, po; assay type: ADME, organism-based; design: dose 10 mg/kg, route oral; conditions: plasma
Cytochrome P450 2C19 = Cytochrome P450 2C19 (Homo sapiens, UniProt P33261); test: Inhibition of CYP2C19 at up to 50 uM; assay type: ADME
[8] = Oral bioavailability in Sprague-Dawley rat at 10 mg/kg; assay type: ADME, organism-based; conditions: Sprague-Dawley, in vivo
[9] = Cmax in Sprague-Dawley rat at 10 mg/kg, po; assay type: ADME, organism-based; design: dose 10 mg/kg, route oral; conditions: in vivo
[10] = molecular target: T5, A disintegrin and metalloproteinase with thrombospondin motifs 4 (Homo sapiens, UniProt O75173); test: Inhibition of human recombinant aggrecanase 1 after 150 mins by fluorescence plate reader
T5 sequence (O75173 whole entry): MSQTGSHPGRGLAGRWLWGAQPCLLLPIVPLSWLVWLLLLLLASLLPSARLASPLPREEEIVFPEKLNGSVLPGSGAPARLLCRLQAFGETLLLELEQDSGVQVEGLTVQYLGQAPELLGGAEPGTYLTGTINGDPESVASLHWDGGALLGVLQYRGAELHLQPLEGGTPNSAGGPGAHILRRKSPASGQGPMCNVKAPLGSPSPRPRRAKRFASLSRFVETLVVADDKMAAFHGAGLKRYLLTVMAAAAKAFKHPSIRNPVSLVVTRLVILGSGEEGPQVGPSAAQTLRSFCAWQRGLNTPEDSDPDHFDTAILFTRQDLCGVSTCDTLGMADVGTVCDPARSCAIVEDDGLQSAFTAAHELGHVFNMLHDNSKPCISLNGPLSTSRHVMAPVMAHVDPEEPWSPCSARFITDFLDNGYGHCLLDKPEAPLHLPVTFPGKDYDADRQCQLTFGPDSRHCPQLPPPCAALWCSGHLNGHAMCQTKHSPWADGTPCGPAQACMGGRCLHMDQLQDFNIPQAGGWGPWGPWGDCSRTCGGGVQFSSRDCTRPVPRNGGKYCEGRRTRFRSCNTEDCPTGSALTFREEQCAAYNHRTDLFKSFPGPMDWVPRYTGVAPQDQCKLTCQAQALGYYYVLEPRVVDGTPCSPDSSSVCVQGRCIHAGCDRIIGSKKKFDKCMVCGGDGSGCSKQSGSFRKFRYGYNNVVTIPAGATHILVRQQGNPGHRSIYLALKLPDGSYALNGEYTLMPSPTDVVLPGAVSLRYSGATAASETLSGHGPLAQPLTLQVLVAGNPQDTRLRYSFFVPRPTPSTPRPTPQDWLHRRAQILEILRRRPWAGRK

Chain of Cytochrome P450 3A4 (P08684 whole entry): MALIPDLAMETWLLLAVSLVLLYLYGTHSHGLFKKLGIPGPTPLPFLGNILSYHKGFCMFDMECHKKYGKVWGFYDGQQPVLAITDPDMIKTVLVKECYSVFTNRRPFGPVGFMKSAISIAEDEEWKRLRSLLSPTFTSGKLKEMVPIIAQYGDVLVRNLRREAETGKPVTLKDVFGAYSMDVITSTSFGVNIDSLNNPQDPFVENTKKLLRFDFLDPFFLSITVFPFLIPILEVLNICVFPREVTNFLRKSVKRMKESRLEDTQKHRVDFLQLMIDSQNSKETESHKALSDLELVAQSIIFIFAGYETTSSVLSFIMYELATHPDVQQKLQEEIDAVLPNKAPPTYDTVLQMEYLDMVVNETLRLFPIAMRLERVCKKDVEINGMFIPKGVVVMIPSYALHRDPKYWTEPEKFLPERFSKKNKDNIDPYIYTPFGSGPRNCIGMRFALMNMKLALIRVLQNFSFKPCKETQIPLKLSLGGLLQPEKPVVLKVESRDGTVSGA
Chain of Cytochrome P450 2C19 (P33261 whole entry): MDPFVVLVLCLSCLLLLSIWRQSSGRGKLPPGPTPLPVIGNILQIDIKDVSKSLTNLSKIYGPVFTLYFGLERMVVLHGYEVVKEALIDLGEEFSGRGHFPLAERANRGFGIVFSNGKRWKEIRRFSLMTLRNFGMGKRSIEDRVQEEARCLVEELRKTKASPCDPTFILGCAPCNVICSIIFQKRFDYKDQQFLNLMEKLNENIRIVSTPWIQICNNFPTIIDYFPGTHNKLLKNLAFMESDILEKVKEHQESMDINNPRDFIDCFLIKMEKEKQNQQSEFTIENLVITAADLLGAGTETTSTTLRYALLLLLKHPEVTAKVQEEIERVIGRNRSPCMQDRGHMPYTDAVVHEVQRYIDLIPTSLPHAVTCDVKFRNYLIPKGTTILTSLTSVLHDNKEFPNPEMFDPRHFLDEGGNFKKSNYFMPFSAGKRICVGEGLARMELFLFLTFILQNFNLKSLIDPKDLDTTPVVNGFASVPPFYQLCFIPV
Chain of Disintegrin and metalloproteinase domain-containing protein 17 (P78536 whole entry, the tested form may be a part): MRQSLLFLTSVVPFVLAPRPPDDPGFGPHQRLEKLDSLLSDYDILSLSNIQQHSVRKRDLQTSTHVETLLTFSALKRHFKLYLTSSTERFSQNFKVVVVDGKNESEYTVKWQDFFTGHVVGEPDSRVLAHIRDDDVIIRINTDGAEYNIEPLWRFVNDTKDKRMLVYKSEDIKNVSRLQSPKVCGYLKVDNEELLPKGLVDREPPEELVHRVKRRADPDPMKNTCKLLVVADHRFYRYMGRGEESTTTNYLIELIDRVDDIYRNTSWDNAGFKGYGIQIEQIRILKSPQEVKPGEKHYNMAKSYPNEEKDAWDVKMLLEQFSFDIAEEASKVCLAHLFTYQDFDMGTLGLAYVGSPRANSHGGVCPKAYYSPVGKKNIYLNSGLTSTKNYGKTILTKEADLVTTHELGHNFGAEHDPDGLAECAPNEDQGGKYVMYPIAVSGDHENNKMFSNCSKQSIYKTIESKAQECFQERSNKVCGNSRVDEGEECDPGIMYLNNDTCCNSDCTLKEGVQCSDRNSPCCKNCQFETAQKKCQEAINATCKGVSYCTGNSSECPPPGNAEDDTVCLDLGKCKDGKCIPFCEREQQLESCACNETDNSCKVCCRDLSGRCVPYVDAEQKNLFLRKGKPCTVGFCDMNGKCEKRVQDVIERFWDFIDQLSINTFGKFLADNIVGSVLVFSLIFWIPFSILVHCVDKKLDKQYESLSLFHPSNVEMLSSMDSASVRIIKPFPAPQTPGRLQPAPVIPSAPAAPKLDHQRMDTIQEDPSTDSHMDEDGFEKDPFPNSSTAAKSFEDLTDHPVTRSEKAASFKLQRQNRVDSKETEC
Chain of Cytochrome P450 2C9 (P11712 whole entry): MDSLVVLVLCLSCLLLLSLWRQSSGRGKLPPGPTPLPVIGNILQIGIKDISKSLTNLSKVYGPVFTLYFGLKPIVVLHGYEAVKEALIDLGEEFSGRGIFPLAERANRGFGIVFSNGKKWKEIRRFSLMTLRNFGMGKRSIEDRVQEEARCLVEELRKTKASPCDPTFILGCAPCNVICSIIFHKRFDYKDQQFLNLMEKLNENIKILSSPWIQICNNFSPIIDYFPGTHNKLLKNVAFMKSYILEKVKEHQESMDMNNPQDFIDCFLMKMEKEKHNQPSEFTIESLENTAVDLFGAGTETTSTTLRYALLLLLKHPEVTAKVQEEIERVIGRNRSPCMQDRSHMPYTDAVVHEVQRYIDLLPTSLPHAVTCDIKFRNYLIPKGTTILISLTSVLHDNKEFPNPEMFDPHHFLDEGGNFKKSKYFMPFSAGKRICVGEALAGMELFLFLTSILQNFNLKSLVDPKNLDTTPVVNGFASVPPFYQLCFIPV
Chain of Cytochrome P450 2D6 (P10635 whole entry, the tested form may be a part): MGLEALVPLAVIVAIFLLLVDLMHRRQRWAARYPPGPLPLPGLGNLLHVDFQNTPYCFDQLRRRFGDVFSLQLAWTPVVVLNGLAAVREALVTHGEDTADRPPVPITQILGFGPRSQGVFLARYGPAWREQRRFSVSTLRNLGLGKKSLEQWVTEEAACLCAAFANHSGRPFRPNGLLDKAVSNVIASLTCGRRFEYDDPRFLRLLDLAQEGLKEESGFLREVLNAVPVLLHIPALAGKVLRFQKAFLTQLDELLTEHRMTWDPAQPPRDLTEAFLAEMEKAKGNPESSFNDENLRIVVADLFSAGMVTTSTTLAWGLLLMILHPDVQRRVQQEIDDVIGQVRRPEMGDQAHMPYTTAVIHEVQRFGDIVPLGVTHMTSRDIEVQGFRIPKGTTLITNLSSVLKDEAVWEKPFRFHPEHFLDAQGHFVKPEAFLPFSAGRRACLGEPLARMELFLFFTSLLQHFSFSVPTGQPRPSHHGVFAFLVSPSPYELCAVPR

Structure (SMILES) | inhibition (INH) (Cytochrome P450 2A6) | inhibition (INH) (Cytochrome P450 2D6) | IC50 [1] | half-life [2] | inhibition (INH) (Cytochrome P450 2C9) | IC50 [3] | IC50 (Interstitial collagenase) | inhibition (INH) (Cytochrome P450 1A2) | Vd [4] | clearance [5] | inhibition (INH) (Cytochrome P450 3A4) | IC50 [6] | AUC [7] | inhibition (INH) (Cytochrome P450 2C19) | bioavailability [8] | Cmax [9] | IC50 [10]
C[C@@H]1CN(S(=O)(=O)N[C@@]2(C(=O)O)[C@H](C)[C@]2(C)c2ccccc2)CCN1c1cc(C(F)F)on1 | Not Active | Not Active | > 10 µM | 1.9 h | Not Active | > 10 µM | > 10 µM | Not Active | 1.9 L/kg | 0.7 L/h/kg | Not Active | 0.017 µM | 17.8 µM·h | Not Active | 64% | 4.9 µM | –
CC(C)(NC(=O)[C@H](CCC(=O)O)NC(=O)c1ccc(-c2ccccc2)cc1)c1ccccc1 | – | – | – | – | – | – | – | – | – | – | – | 1.1 µM | – | – | – | – | 0.21 µM
CC1(C)C[C@@H](O)CN(S(=O)(=O)c2ccc(OCc3ccc(Cl)cc3Cl)cc2)[C@H]1C(=O)NO | – | – | – | – | – | – | – | – | – | – | – | 0.0014 µM | – | – | – | – | 0.0011 µM
C[C@@H]1CN(S(=O)(=O)N[C@@]2(C(=O)O)[C@H](C)[C@]2(C)c2ccccc2)CCN1c1ccc(C#N)s1 | Not Active | Not Active | > 10 µM | 4.5 h | Not Active | > 10 µM | > 10 µM | Not Active | 2.6 L/kg | 0.29 L/h/kg | Not Active | 0.029 µM | 88.4 µM·h | Not Active | 119% | 15.9 µM | –
O=C(NO)c1nc2ccccc2c2c1CN(c1ccc(OCc3ccccc3)cc1)C2=O | – | – | – | – | – | – | – | – | – | – | – | 0.95 µM | – | – | – | – | 0.21 µM
